In ChEMBL document CHEMBL4513216, “Probing the Open Global Health Chemical Diversity Library for Multistage-Active Starting Points for Next-Generation Antimalarials” (ACS Infect Dis, 2020) one finds cytotoxicity data, which are given here for 95 compounds.

This series in a line: Toxicity liver stage against HepG2, at 10uM. Set-up: test concentration 10 uM, cell line HepG2-A16-CD81EGFP. The series is classed as cell-based. The conditions noted are these: human, HepG2-A16-CD81EGFP cells; read-out: INHIBITION
The gist of the method: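 Uninfected HepG2-A16-CD81EGFP cells, 3 × 10^3 per well, 1536-well, plated on prespotted compound at 10 μM final, parasite-free screening media added to match infected plates; puromycin 10 μM positive, DMSO 0.5% negative; run in parallel with 48 h PbLuc assay at 37 °C, 5% CO2; viability by CellTiter-Glo luminescence, normalized to controls.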
With `Fc1ccc(-c2noc(CN3CCC(c4cc[nH]n4)CC3)n2)cc1`, the cytotoxicity at 10 µM was 18.4%.

On to `Cc1nn(-c2ccccn2)c(C)c1[C@@H]1C=C[C@@H](NC(=O)CCC(=O)O)C1`, for which the cytotoxicity at 10 µM is 4.59%.

For `O=C(CCCSc1ccc(NC(=O)C2CC2)nn1)NCC1CCCO1` (stereo not given), the cytotoxicity at 10 µM is -4.45%.

Take `Cc1cc(C(=O)NCC(Cc2cccc(F)c2)N2CCCCC2=O)no1` (stereo not given): the cytotoxicity at 10 µM was 2.68%.

`CC(C)S(=O)(=O)NCC(Cc1cccc(F)c1)N1CCNC1=O` (stereo not given): the cytotoxicity at 10 µM is -1%.

On to `O=C(Cc1ccc(F)cc1)NCCNc1cc(N2CCCC2)cnn1`, for which the cytotoxicity at 10 µM is -3.29%.

`O=C(NCCc1ccccn1)[C@@]12CCO[C@@H]1CCN(c1ncccn1)C2`: the cytotoxicity at 10 µM was 4.26%.

With `N#Cc1ccc2c(c1)CN(C(=O)C1CC=CC1)C2c1cnco1` (stereo not given), the cytotoxicity at 10 µM was -0.0499%.

With `O=C(NC1CCCC1)NC1CCc2[nH]c(=O)ccc2C1` (stereo not given), the cytotoxicity at 10 µM worked out at 7.91%.

With `CS(=O)(=O)NCc1noc2c1CN(C(=O)c1ccsc1)CC2`, the cytotoxicity at 10 µM was 7.86%.

For `Cc1noc([C@@H]2CCO[C@@H]3CCN(C(=O)Cc4ccsc4)C[C@@H]32)n1`, the cytotoxicity at 10 µM stood at 10.4%.

With `COCC1CN(Cc2ccoc2)Cc2cn(CC3CCCC3)nc21` (stereo not given), the cytotoxicity at 10 µM is 4.32%.

As to `Cc1cc(C)cc(Nc2nc(C)cc(=O)n2CC(=O)NC(C)C)c1`, the cytotoxicity at 10 µM is -7.3%.

Take `Cn1c(=O)n(C)c2cc(C3SCC(=O)Nc4ccsc43)ccc21` (stereo not given): the cytotoxicity at 10 µM came to 4.49%.

Consider `O=C([C@H]1C[C@H]2OCC[C@H]2N(C(=O)c2ccncc2)C1)N1CCCCO1`, for which the cytotoxicity at 10 µM is -6.77%.

For the compound `O=C1CNc2ncnc(Nc3cnn(Cc4ccccc4)c3)c2N1`, the cytotoxicity at 10 µM was 7.38%.

Turning to `O=C(c1cccc(-n2cnnc2)c1)N1C[C@@H](O)[C@H](N2CCOCC2)C1`, the cytotoxicity at 10 µM amounted to 2.26%.

For `COCCNc1ccc(CC2CCCN(C3CCCC3)C2)nn1` (stereo not given), the cytotoxicity at 10 µM is 3.07%.

`CNC(=O)CCc1cc(C)nc(C2CCN(c3cnccn3)CC2)c1`: the cytotoxicity at 10 µM is 1.31%.

Take `CCC(=O)NC(c1ccc(C)cc1)c1cccc(S(C)(=O)=O)c1` (stereo not given): the cytotoxicity at 10 µM was -7.62%.

Take `CCOc1ccc(NC(=O)NCCCN(C)S(C)(=O)=O)cc1C`: the cytotoxicity at 10 µM is 2.79%.

In the case of `Cc1noc(C)c1CS(=O)(=O)CC(=O)NCCc1ccccc1`, the cytotoxicity at 10 µM was -5.83%.

As to `Cc1cccc(C)c1NC(=O)CNC(C)Cc1ccsc1` (stereo not given), the cytotoxicity at 10 µM is -6.12%.

Consider `CC(C)(C)OC(=O)N1CCC(NC2CC2)CC1`, for which the cytotoxicity at 10 µM was -5.64%.

For `CC(=O)N(Cc1ncc(C)o1)C1CCN(Cc2nnc(C3CC3)o2)C1` (stereo not given), the cytotoxicity at 10 µM worked out at 5.08%.

Consider `CSC(C)(C)CNC(=O)NC1CCC1`, for which the cytotoxicity at 10 µM was -7.32%.

For the compound `O=C(NC1CCN(c2cccc(OC(F)(F)F)c2)C1=O)C1CCC1` (stereo not given), the cytotoxicity at 10 µM was -3.11%.

Take `Clc1cnccc1N1CCCOCC1`: the cytotoxicity at 10 µM was -0.625%.

Turning to `CSc1ccc(C(CNC(C)=O)N2CCc3sccc3C2)cc1` (stereo not given), the cytotoxicity at 10 µM was found to be 6.84%.

As to `CCCc1n[nH]c(C2CN(C(=O)CCn3nc(C)cc3C)CCO2)n1` (stereo not given), the cytotoxicity at 10 µM was -11.9%.

On to `Cn1cc(Br)cc(NC(=O)CC(C)(C)C)c1=O`, for which the cytotoxicity at 10 µM is 5.82%.

Take `Cc1nn(C)c(C)c1CCC(=O)Nc1nnc(C2CC2)s1`: the cytotoxicity at 10 µM was -10.1%.

Take `CCCS(=O)(=O)N(C)C(=O)CCc1ccsc1`: the cytotoxicity at 10 µM amounted to 0.321%.

Consider `c1ccc(-n2nnnc2CNCc2ccc3c(c2)OCCO3)cc1`, for which the cytotoxicity at 10 µM was determined as 9.35%.

On to `CCC(C(=O)NCC1CCN(c2ccncc2)CC1)N(C)C` (stereo not given), for which the cytotoxicity at 10 µM came to 15%.

As to `Cc1ccc(N2CCC(NCc3cnc(C4CCC4)s3)CC2)nc1`, the cytotoxicity at 10 µM came out at 6.75%.

For `CC(=O)c1cccc(S(=O)(=O)N2CCC(c3n[nH]c(C)n3)CC2)c1`, the cytotoxicity at 10 µM is -5.83%.

For the compound `COc1cncc(N2CCN(Cc3cccn3C)CC2)n1`, the cytotoxicity at 10 µM stood at 6.09%.

In the case of `CN(CC1CCCC1)C(=O)c1cn(C)nc1-c1cccnc1`, the cytotoxicity at 10 µM was -0.0402%.

As for `CN(Cc1ccc(OC(F)F)cc1)C(=O)CS(=O)(=O)c1ccc(Cl)cc1`, the cytotoxicity at 10 µM is 5.19%.

As to `CCSc1cc(C(=O)NCc2ccccc2O)ccn1`, the cytotoxicity at 10 µM is -3.81%.

On to `O=C(NCC1CC1)C1CN(C(=O)NC2CCCC2)Cc2cncn2C1` (stereo not given), for which the cytotoxicity at 10 µM was -106%.

Turning to `CS(=O)(=O)NCc1nnc2n1CCN(Cc1cccs1)C2`, the cytotoxicity at 10 µM was -1.57%.

Turning to `CCc1nc(CC2CN(c3ncnc4sc(C)c(C)c34)CCO2)no1` (stereo not given), the cytotoxicity at 10 µM was determined as 11.9%.

In the case of `O=C(c1cccc(Cl)c1)N1CC[C@@H](N2CCC(O)CC2)[C@H](O)C1`, the cytotoxicity at 10 µM is -1.61%.

For `CC(C)N(Cc1c[nH]nc1-c1ccc2c(c1)OCO2)Cc1nccn1C`, the cytotoxicity at 10 µM is -7.8%.

With `CCOc1ncccc1-c1cc2c(cc1C(N)=O)OCO2`, the cytotoxicity at 10 µM is -0.421%.

With `O=C(Cn1cccn1)N1CCC(Cn2cc(-c3ccsc3)nn2)CC1`, the cytotoxicity at 10 µM was -0.554%.

Take `CC(=O)N[C@@H]1Cc2ccccc2[C@H]1Nc1cc(C2CC2)ncn1`: the cytotoxicity at 10 µM was -45.2%.

For `CC(Cn1cccn1)n1cnc2ccc(F)cc2c1=O` (stereo not given), the cytotoxicity at 10 µM stood at 0.956%.

For the compound `CCc1ccc(CN(C)Cc2nc(-c3cnccn3)no2)nc1`, the cytotoxicity at 10 µM came out at 3.57%.

In the case of `Cn1ncc2c(N3CCS(=O)(=O)CC3)nc(-c3cccnc3)nc21`, the cytotoxicity at 10 µM amounted to 4.38%.

In the case of `CCc1nnc(CN(C)Cc2cccc(C(=O)Nc3ccnn3C)c2)o1`, the cytotoxicity at 10 µM was -3.7%.

With `COC[C@@]12CC[C@@H](N3CCOCC3)C[C@H]1CCN(c1ncccc1F)C2`, the cytotoxicity at 10 µM was -3.47%.

As to `CC(C)c1cc(NCC2(Cn3cccn3)CC2)nc(N)n1`, the cytotoxicity at 10 µM came out at 3.19%.

As for `COCC(Nc1nc(N(C)C)nc2c1CCNCC2)c1ccccn1` (stereo not given), the cytotoxicity at 10 µM came to 1.58%.

Regarding `CCCn1cnnc1CNC1CCSC1` (stereo not given), the cytotoxicity at 10 µM is -1.1%.

For `CS(=O)(=O)N1CCC(Oc2ccc(C(=O)NCC3CCC3)cc2Cl)CC1`, the cytotoxicity at 10 µM was found to be 12%.

Turning to `CSc1ccc(C(C(=O)O)N2CCCC2)cc1` (stereo not given), the cytotoxicity at 10 µM turned out to be 1.16%.

For `CNC(=O)C1(N(C)CCc2ccccc2)Cc2ccccc2C1`, the cytotoxicity at 10 µM stood at 11.5%.

For the compound `Cc1nc2c(c(N(C)Cc3ccccc3-n3cccn3)n1)CCNCC2`, the cytotoxicity at 10 µM was -11.2%.

In the case of `Cc1cc(NCCCc2c(C)noc2C)nc(N)n1`, the cytotoxicity at 10 µM was found to be 12%.

`c1ccc(CCCn2cc(-c3nc(CN4CCOCC4)no3)nn2)cc1`: the cytotoxicity at 10 µM was 2.14%.

`CNc1nc(C(=O)N2CCN(c3cc(C)nc(C)c3)CC2)cs1`: the cytotoxicity at 10 µM was 3.78%.

Take `CC1CCN(CC2(O)CCCN(Cc3cccc(F)c3F)C2=O)CC1` (stereo not given): the cytotoxicity at 10 µM stood at 0.801%.

In the case of `Cc1nc2ccc(S(=O)(=O)Nc3c(C)nn(CC(=O)O)c3C)cc2s1`, the cytotoxicity at 10 µM is -2.83%.

Regarding `CNc1cc(C)nc(N2CCC3(CC2)[C@H](O)C[C@@H]3OC)n1`, the cytotoxicity at 10 µM was -6.72%.

Consider `CN(C)Cc1cn(CC2CCCN(c3nccc4occc34)C2)nn1` (stereo not given), for which the cytotoxicity at 10 µM is -9.67%.

For `CCC(C(=O)NCc1cccnc1)N(c1cccc(C)c1)S(C)(=O)=O` (stereo not given), the cytotoxicity at 10 µM came out at 2.57%.

In the case of `COCC(=O)NCc1cccnc1-n1cnc2ccccc21`, the cytotoxicity at 10 µM was -2.8%.

As for `Cc1cc(N2CCN(Cc3ccc(C)o3)CC2)cc(C)n1`, the cytotoxicity at 10 µM was -6.61%.

On to `CC(C)C(NC(=O)Nc1ccccn1)c1cccs1` (stereo not given), for which the cytotoxicity at 10 µM was 2.27%.

As to `COc1ccc(-c2nc(C(=O)NCC3CCOC3)cs2)cc1OC` (stereo not given), the cytotoxicity at 10 µM turned out to be 2.39%.

As to `CCOc1ccnc(N2CCN(C(=O)c3ccncc3)CC2)n1`, the cytotoxicity at 10 µM was -4.6%.

For `O=C(CCC1CCCO1)NCc1ccccc1Cn1cncn1` (stereo not given), the cytotoxicity at 10 µM was -4.05%.

Regarding `Cc1noc(C(C)N2CCN(Cc3ccco3)CC2)n1` (stereo not given), the cytotoxicity at 10 µM is -3.37%.

`CN(Cc1cnn(C)c1)C(=O)NCc1cc(Br)cs1`: the cytotoxicity at 10 µM is -10.1%.

As for `CCn1cc(NC(=O)NCC(c2ccc(OC)cc2)N(C)C)cn1` (stereo not given), the cytotoxicity at 10 µM is -2.4%.

`O=S(=O)(NCc1ccccc1Cn1cncn1)N1CCCCCC1`: the cytotoxicity at 10 µM was determined as 0.512%.

On to `Cc1cc(C)c(CNC(=O)N2CCCC2c2ccc(F)cc2)c(=O)[nH]1` (stereo not given), for which the cytotoxicity at 10 µM came to 1.38%.

Take `COC(=O)c1cccc(C(=O)NCc2ccc3c(c2)CCCN3C)c1`: the cytotoxicity at 10 µM was -11.7%.

For the compound `CN(Cc1ccsc1)C(=O)c1cccc(S(=O)(=O)NC(C)(C)C)c1`, the cytotoxicity at 10 µM is -8.03%.

Regarding `CN(C)C(CNC(=O)c1cc2c([nH]c1=O)CCCC2=O)c1ccsc1` (stereo not given), the cytotoxicity at 10 µM was -1.96%.

As for `Cc1ccccc1-n1ncc(C(=O)N2CCCC2c2cnn(C)c2)c1C` (stereo not given), the cytotoxicity at 10 µM is -4.84%.

For the compound `NC(=O)CN1CCC(NC(=O)Nc2nccs2)CC1`, the cytotoxicity at 10 µM is -5.9%.

On to `CCc1nnc2n1CCN(Cc1csc(-c3ccc(C)o3)n1)C2`, for which the cytotoxicity at 10 µM is -1.5%.

Take `Cc1nc(Nc2cnccn2)cc(C2CCCN2)n1` (stereo not given): the cytotoxicity at 10 µM was -9.46%.

For the compound `Cn1cc(N2C[C@@H]3CN(Cc4ccccn4)C[C@@H]3C2=O)cn1`, the cytotoxicity at 10 µM is -95.6%.

Turning to `CN(C)CCOC[C@H]1CC[C@H]2[C@H](CCN2C(=O)c2ccoc2)O1`, the cytotoxicity at 10 µM is -81.5%.

Consider `O=C(C1=CCCC1)N1CCC[C@]2(C[C@@H](OCc3ccccn3)CO2)C1`, for which the cytotoxicity at 10 µM turned out to be 9.79%.

As for `Cn1cccc1C(=O)N[C@H]1CN(Cc2ccoc2)[C@@H]2CCCO[C@H]12`, the cytotoxicity at 10 µM was -88.7%.

On to `COc1ccc(CN2C[C@@H](OCc3ccccn3)[C@H]3COC[C@H]32)cc1`, for which the cytotoxicity at 10 µM stood at 3.63%.

Regarding `Cc1ccc(CN2CCc3ncnc(C4CC4)c3CC2)s1`, the cytotoxicity at 10 µM came to 4.63%.

Regarding `Cc1noc(C)c1CN1CC[C@@H]2O[C@H](COCC3CC3)CC[C@@H]21`, the cytotoxicity at 10 µM was found to be 5.65%.

Turning to `O=C(CC1[C@H]2CN(C(=O)c3cccnc3)C[C@@H]12)Nc1cccnc1` (stereo not given in full), the cytotoxicity at 10 µM is 7.37%.
